The source of these data is ChEMBL document CHEMBL1154765, “A series of alpha-amino acid ester prodrugs of camptothecin: in vitro hydrolysis and A549 human lung carcinoma cell cytotoxicity” (J Med Chem, 2010).

pIC50: −log10 of the molar value.

The nature of data set [1]: Stability in phosphate buffer assessed as half life of camptothecin formation at 5 mg at pH 7.4 by HPLC. The format is physicochemical. The conditions noted are these: in vitro. An outline of the steps: (§1)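 Prodrug (5 mg) in 2 mL 100 mM sodium phosphate buffer on shaker at 37 °C, in triplicate. Aliquots taken at set times, dried, reconstituted in methanol, and analysed by HPLC with fluorescence detection. CPT appearance fit to first-order kinetics, Ct versus C∞; half-life derived from the rate constant.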

Data set [2] in a line: Stability in phosphate buffer assessed as half life of prodrug hydrolysis at 5 mg at pH 7 by HPLC. The format is physicochemical. An outline of the steps:
(§2)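 In 100 mM sodium phosphate buffer, 5 mg prodrug per 2 mL, shaken at 37 °C, triplicate runs. Timed aliquots dried, taken up in methanol, and quantified by HPLC with fluorescence detection. Prodrug loss fit to first-order decay, Ct versus C0; half-life obtained from the rate constant.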

The nature of data set [3]: Stability in phosphate buffer assessed as half life of prodrug hydrolysis at 5 mg at pH 6.6 by HPLC. Particulars: in vitro. It is filed as physicochemical. The gist of the method: as §2
Data set [4] is described as follows: Stability in phosphate buffer assessed as half life of prodrug hydrolysis at 5 mg at pH 7.4 by HPLC. It is filed as physicochemical. The conditions noted are these: in vitro. An outline of the steps:
as §2

A short description of data set [5]: Stability in phosphate buffer assessed as half life of camptothecin formation at 5 mg at pH 6.6 by HPLC. The format is physicochemical. The conditions noted are these: in vitro. The gist of the method: as §1
The nature of data set [6]: Stability in phosphate buffer assessed as half life of camptothecin formation at 5 mg at pH 7 by HPLC. The format is physicochemical. An outline of the steps: as §1
The test system of data set [7] is A549. As to the kind of experiment: Cytotoxicity against human A549 cells after 48 hrs by MTT method. It is filed as functional, cell-based. The conditions noted are these: A549, 48 h. The gist of the method:
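A549 cells grown in DMEM/F-12 with 10% FBS, 37 °C, 5% CO2; seeded 10,000 cells/well, attached 24 h, then exposed in triplicate to 30 dilutions for 48 h. Washed with PBS, MTT added 5 h at 37 °C in dark, crystals dissolved in SDS/DMF:water, absorbance 570 nm (reference 690 nm). Viability relative to drug-free controls; IC50 from variable-slope sigmoidal fit.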
In general terms: Formazan colour is commonly taken as a measure of viable cells.

Turning to `CCC[C@@H](N)C(=O)O[C@]1(CC)C(=O)OCc2c1cc1n(c2=O)Cc2cc3ccccc3nc2-1`, the t1/2 in data set [1] came out at 32.31 h; in data set [2], 4.119 h; in data set [3], 4.652 h; in data set [4], 2.926 h; in data set [5], 38.26 h; in data set [6] it was 36.7 h. The pIC50 in data set [7] was 8.28.

Take `CC[C@@]1(O)C(=O)OCc2c1cc1n(c2=O)Cc2cc3ccccc3nc2-1` [CAMPTOTHECIN]: in data set [7], the pIC50 is 8.27.

For `CC[C@@]1(OC(=O)CN)C(=O)OCc2c1cc1n(c2=O)Cc2cc3ccccc3nc2-1`, the t1/2 came to 10.79 h in data set [1]; 1.802 h in data set [2]; 2.564 h in data set [3]; 1.774 h in data set [4]; 11.54 h in data set [5]; 11.26 h in data set [6]. Further, the negative-log IC50 (pIC50) in data set [7] was 7.91.

With `CC[C@@H](N)C(=O)O[C@]1(CC)C(=O)OCc2c1cc1n(c2=O)Cc2cc3ccccc3nc2-1`, the t1/2 in data set [1] turned out to be 25.34 h; in data set [2], 3.197 h; in data set [3], 4.68 h; in data set [4] it was 2.934 h; in data set [5] it was 28.25 h; in data set [6], 26.27 h. Also, in data set [7], the negative logarithm of the IC50 (pIC50) is 8.39.

For `CC[C@@]1(OC(=O)[C@@H](C)N)C(=O)OCc2c1cc1n(c2=O)Cc2cc3ccccc3nc2-1`, the t1/2 in data set [1] was 15.47 h; in data set [2] it was 2.828 h; in data set [3] it was 4.336 h; in data set [4], 2.496 h; in data set [5] it was 21.31 h; in data set [6] it was 16.3 h. In data set [7], the pIC50 was 6.92.

The term pIC50 denotes −log10 of the IC50, conventionally taken in molar units.
